# ATG4B inh: ATG4B protease inhibitors, primary screen, biochemical, fluorescence, uHTS | AID 504462, 2011 | inhibition, % at 8.33 µM | Cysteine protease ATG4B (Homo sapiens), Q9Y4P1 | ATG4B cleavage of LC3-PLA2, NBD-HPC fluorescence, 1 h | 0.51% of 340,000 active; in the data active = inhibition above about 40%
# Target sequence (Q9Y4P1 whole entry, looked up): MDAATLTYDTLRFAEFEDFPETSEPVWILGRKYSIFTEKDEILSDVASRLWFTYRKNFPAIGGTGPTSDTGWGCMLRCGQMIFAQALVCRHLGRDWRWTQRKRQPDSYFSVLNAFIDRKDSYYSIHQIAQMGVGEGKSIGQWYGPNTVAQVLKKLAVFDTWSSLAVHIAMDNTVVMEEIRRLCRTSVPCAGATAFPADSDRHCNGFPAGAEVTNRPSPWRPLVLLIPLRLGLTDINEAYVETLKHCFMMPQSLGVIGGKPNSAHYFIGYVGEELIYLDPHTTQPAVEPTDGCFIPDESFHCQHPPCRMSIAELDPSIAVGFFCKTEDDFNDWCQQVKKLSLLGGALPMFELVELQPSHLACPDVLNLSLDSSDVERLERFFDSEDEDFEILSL
# SR-BI HDL uptake: inhibitors of SR-BI mediated HDL lipid uptake, primary screen, ldlA[mSR-BI] cells, fluorescence, single point. ldlA[mSR-BI] CHO cells, DiI-HDL uptake fluorescence, 3 h. Scavenger receptor class B member 1 (Mus musculus), Q61009. inhibition, % at 12.5 µM. 0.96% of 320,000 active;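 active = mean replicate inhibition of at least 70% and a set share of replicates each scoring 70 or more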
# SR-BI DiI-HDL act: activators of SR-BI mediated DiI-HDL uptake, primary screen, ldlA[mSR-BI] CHO cells, DiI fluorescence; 0.096% of 320,000 active; AID 504775, 2011; activation, % at 12.5 µM; 3 h; 100 = double the neutral-control signal;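 active = mean replicate activation of at least 60% and every replicate at or above 60%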
#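 System: LDL receptor-deficient CHO ldlA cells overexpressing murine SR-BI | Timing: 3 h uptake period with compound, 37 °C | Medium: HEPES-buffered (25 mM, pH 7.4) F12 plus 0.5% BSA | Dosing: Single-point compound dose | Signal: Bottom-read fluorescence, 550/595 nm | Read-out: Retained DiI signal reflecting DiI-HDL uptake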
# CAL PDZ FP-1: untagged CAL PDZ binding inhibitors, primary screen, biochemical, fluorescence polarization, HTS. Golgi-associated PDZ and coiled-coil motif-containing protein (Homo sapiens), Q9HD26. purified CAL PDZ, TMR-peptide fluorescence polarization, 1 h. inhibition, % at 24.9 µM. 0.92% of 300,000 active. AID 602252, 2012;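 active = mean inhibition of at least 30% with at least half of replicates also reaching 30%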
# CAL PDZ FP-2: CAL PDZ peptide-binding inhibitors, primary screen, biochemical, fluorescence polarization, Cer-tagged CAL PDZ, HTS; Golgi-associated PDZ and coiled-coil motif-containing protein (Homo sapiens), Q9HD26; purified CAL PDZ, TMR-peptide fluorescence polarization, 1 h; inhibition, % at 20 µM; 0.02% of 330,000 active; AID 504414, 2011;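 active = highest replicate inhibition of at least 40%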
#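 Control set: unlabelled peptide and DMSO controls / Material: purified CerCALP PDZ construct / Timing: 1 h incubation at room temperature before polarization reading / Doses: 20 µM, one dose / Detection: fluorescence polarization (mP)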
# ATG4B confirm: ATG4B protease inhibitors, retest, confirmation, biochemical, fluorescence, single concentration. ATG4B protease fluorescent substrate cleavage assay. shares compounds with ATG4B inh. inhibition, % at 8.33 µM. AID 504757, 2011. 92% of 320 active; in the data active = inhibition above about 39%
# PLA2 counter: PLA2 enzyme inhibition, counter-screen for ATG4B inhibitor project, biochemical, single concentration, uHTS hits | AID 588402, 2011 | purified PLA2, NBD-C6-HPC fluorescence, 45 min | inhibition, % at 8.33 µM | 66% of 1,600 active | shares compounds with ATG4B inh; in the data active = inhibition above about 50%
# Target sequence (P04054 whole entry, looked up): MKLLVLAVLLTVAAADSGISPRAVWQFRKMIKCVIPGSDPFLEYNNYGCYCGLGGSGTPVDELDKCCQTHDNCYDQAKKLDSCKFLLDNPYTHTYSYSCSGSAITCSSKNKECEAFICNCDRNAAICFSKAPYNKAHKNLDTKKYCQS
# Hits are given with their value; 0 = inactive; - = no result shown. This is a sample that favours compounds with a hit; in the whole collection about 2.3% have one here.
SMILES,ATG4B inh,SR-BI HDL uptake,SR-BI DiI-HDL act,CAL PDZ FP-1,CAL PDZ FP-2,PLA2 counter,others
COc1cc(CCc2ccccc2)c(C(=O)O)c(O)c1CC=C(C)C,75.3,0,0,0,0,86.5,
CCn1cc(C(=O)OCC(=O)c2cc(C)n(-c3ccc(OC(F)F)cc3)c2C)c(=O)c2ccc(C)nc21,72,0,0,0,0,74,
O=[N+]([O-])c1ccc(N2CCOCC2)cc1SCc1ccco1,0,0,0,0,0,-,
O=C(Nc1nc2c(cc3c4c(cccc42)CC3)s1)c1ccccc1Cl,42.8,76.0,0,0,0,0,ATG4B confirm=60.3
CC(C)(C)OC(=O)N1CCN(C(=O)c2[nH]cnc2C(=O)Nc2cccc(Cl)c2)CC1,0,0,0,0,0,-,
N#CCC(=O)Nc1ccc(C(=O)OCC(=O)N=c2sccn2Cc2ccccc2Cl)cc1,41.2,0,0,0,0,56.9,
NS(=O)(=O)c1ccc(NCc2c(F)cccc2Cl)cc1,0,0,0,0,0,-,
COc1ccc(C2CC(O)(c3ccccc3)Oc3c(C)ccc(C)c32)cc1 (configuration not stated),56.5,0,0,0,0,65.0,
CCc1nc(N2CCCCC2)c2oc3ccccc3c2n1,53,0,0,0,0,61,
CCOC(=O)NC(=O)/C(N=Nc1cc(C)cc(C)c1)=C(\C)O,0,0,0,0,0,-,
Cn1cccc1C(=O)NC(=O)COC(=O)CC12CC3CC(CC(Br)(C3)C1)C2,61.4,0,0,0,0,72.9,
CC1CCCC(=NNc2ccc3ccccc3n2)C1 (configuration not stated),0,0,0,0,0,-,
O=C(NCc1cccc(Cl)c1)NCc1cccc(Cl)c1,72.6,0,0,0,0,76.6,
CCc1ccc(NC(=O)c2ccc(NC(=O)C3CCCO3)cc2)cc1 (configuration not stated),0,0,0,0,0,-,
O=C(CCc1c[nH]c2ccccc12)NCCc1ccccc1,0,0,0,0,0,-,
NS(=O)(=O)c1ccc(CNC(=O)c2scc3c2CCCC3)cc1,0,0,0,0,0,-,
O=C1CN(C(=O)COC(=O)c2c(F)cccc2Cl)c2ccccc2N1,0,0,0,0,0,-,
Cc1cnc(NC(=O)C2CC=CCC2)s1 (configuration not stated),0,-,-,0,0,-,
Cc1c(Cl)cccc1NC(=S)NCc1ccc(Cl)cc1,70.2,0,0,0,0,81.3,
COc1cccc(-c2nc(SCC(=O)Nc3nc(-c4ccccc4)c(C)s3)[nH]c(=O)c2C#N)c1,41.8,0,0,0,0,0,ATG4B confirm=75.3
S=C(NCc1ccccc1)NCc1cccc(CNC(=S)NCc2ccccc2)c1,68.0,0,0,0,0,77.2,
COC(=O)C(Cc1ccc(OC(=O)c2ccccc2C)cc1)N1Cc2ccccc2C1=O (configuration not stated),72,0,0,0,0,76,
O=C(NCc1ccccc1Cl)C1CCC(=O)N(CCCN2CCCC2=O)C1 (configuration not stated),0,0,0,0,0,-,
CC1=C(C)C(=O)C(N2CCOCC2)=CC1=O,0,0,0,0,0,-,
N#C/C(=C\c1ccc(OCC(N)=O)cc1)c1ccccc1,45,0,0,0,0,53,
SMILES,ATG4B inh,SR-BI HDL uptake,SR-BI DiI-HDL act,CAL PDZ FP-1,CAL PDZ FP-2,PLA2 counter,others
CC(C)(C)c1cc(=O)[nH]c(SCc2ccccc2Cl)n1,50.4,0,0,0,-,51.5,
CCCCCC(=O)Nc1ccccc1N1CCN(c2ccccc2)CC1,41.3,0,0,0,0,0,ATG4B confirm=51.1
COc1ccccc1N1CCN(C(=O)c2ccccc2N(C)S(=O)(=O)c2ccc(C)cc2)CC1,0,0,-,0,0,-,
CC(C)C[C@H]1CNC(=S)N1CC1CCCN1C[C@H](Cc1ccc(O)cc1)N1C[C@H](Cc2ccccc2)N(CC2CCCCCC2)C1=S (some centres not stated),-,0,0,0,0,-,
Cc1c(Cl)cccc1NC(=S)NCc1ccccc1,54.4,0,0,0,0,69.5,
Cc1ccc(CN(c2ccc(C(=O)N3CCc4ccccc4C3)cc2)S(C)(=O)=O)cc1,55.5,0,0,-,0,59.9,
CCCCC1=CC2=CC(=O)C(C)(OC(=O)CCc3ccccc3)C(=O)C2=CO1 (configuration not stated),42,0,0,0,0,69,
Cc1ccc(CSc2nnc(-c3ccc(NS(=O)(=O)c4ccccc4)cc3)o2)cc1,0,0,0,0,0,-,
O=C(N/N=C/c1ccc(Cl)c([N+](=O)[O-])c1)c1ccc2c(c1)OCCO2,0,-,-,0,0,-,
Cc1cc(C)c(OCC(=O)OCC(=O)N2c3ccccc3CC2C)c(C)c1 (configuration not stated),0,0,0,0,0,-,
Cc1c(Cl)c([N+](=O)[O-])nn1CCCC(=O)Nc1cccc(Cl)c1Cl,60.1,0,0,0,0,66.9,
CC(C)c1ccc(C2OCCCO2)cc1,0,0,0,-,0,-,
CCn1cc(C(=O)OCC(=O)c2cc(C)n(-c3ccccc3)c2C)c(=O)c2ccc(C)nc21,66,0,0,0,0,68,
O=c1cc(-c2ccccc2Cl)oc2c(NS(=O)(=O)c3ccccc3OC(F)(F)F)ccc(O)c12,43,0,0,0,0,78,
CCCN1CCN(C(=O)c2ccc(Sc3ccc(C)cc3)c(NC(C)=O)c2)CC1,0,0,0,0,0,-,
Cc1ccc(N2C(=O)CN(Cc3ccccc3)C2=S)cc1C,75,-,-,0,0,79,
O=C(O)CCC(=O)N1CCN(c2ncccn2)CC1,0,0,0,0,0,-,
CCc1nc(N2CCCC(C)C2)c2oc3ccccc3c2n1 (configuration not stated),43,0,0,-,0,52,
COc1ccc(C)cc1NC(=O)C1CCCN(S(=O)(=O)c2cccnc2)C1 (configuration not stated),0,0,0,0,0,-,
O=C(NCCCc1ccncc1)C1CCC(=O)N(Cc2cccc(F)c2)C1 (configuration not stated),0,0,0,0,0,-,
CCOC(=O)c1ccc(NC(=O)C2CC3CCC2C3)cc1 (configuration not stated),0,-,-,-,-,-,
COC(=O)C(Cc1ccc(OC(=O)c2ccccc2Cl)cc1)N1Cc2ccccc2C1=O (configuration not stated),83,0,0,0,0,86,
O=C(c1cnn(C(=O)COc2ccc(Cl)cc2)c1)c1ccccc1O,56,0,0,0,0,60,
CCC(C(=O)O)N1C(=O)/C(=C/C(C)=C/c2ccccc2)SC1=S (configuration not stated),79.9,-,-,0,0,82.8,
